Compounds with a hit are over-represented: about 1.7% of the library has one in this group of screens.
CHO-K1 Ca antag = nonselective inhibitor or artifact in parental CHO-K1 cells. 360,000 tested, 0.6% active. AID 602250. inhibition, % at 3 µM. ATP-induced calcium, Fluo-8 fluorescence;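 active = inhibition above a per-plate cutoff, the plate's mean sample inhibition plus 3 SD, cut at about 24% in these data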;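 note: 0% = DMSO plus EC80 ATP and 100% = DMSO alone without ATP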
M1 ag parental = counter-screen for M1 agonists: effect in parental CHO-K1 cells. Fluo-8 calcium fluorescence; scaled to maximal ATP response, vehicle zero. activation, % at 3 µM. 360,000 tested, 0.48% active; in the data active = activation above about 15%;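 note: untransfected CHO-K1 host cells lacking M1 receptor as counterscreen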
CHRM5 antagonist = human M5 muscarinic receptor antagonists, primary screen, CHO cells, Fluo-8 calcium fluorescence; Muscarinic acetylcholine receptor M5 (Homo sapiens), P08912; CHO-hM5 cells, ACh EC80; inhibition, % at 3 µM; 360,000 tested, 0.59% active; AID 624040, 2012;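 active = inhibition above a per-plate cutoff, the mean of that plate's test compounds plus 3 SD, cut at about 27% in these data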;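 note: 0% = acetylcholine EC80 with DMSO and 100% = DMSO without agonist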
Target sequence (P08912 whole entry, looked up): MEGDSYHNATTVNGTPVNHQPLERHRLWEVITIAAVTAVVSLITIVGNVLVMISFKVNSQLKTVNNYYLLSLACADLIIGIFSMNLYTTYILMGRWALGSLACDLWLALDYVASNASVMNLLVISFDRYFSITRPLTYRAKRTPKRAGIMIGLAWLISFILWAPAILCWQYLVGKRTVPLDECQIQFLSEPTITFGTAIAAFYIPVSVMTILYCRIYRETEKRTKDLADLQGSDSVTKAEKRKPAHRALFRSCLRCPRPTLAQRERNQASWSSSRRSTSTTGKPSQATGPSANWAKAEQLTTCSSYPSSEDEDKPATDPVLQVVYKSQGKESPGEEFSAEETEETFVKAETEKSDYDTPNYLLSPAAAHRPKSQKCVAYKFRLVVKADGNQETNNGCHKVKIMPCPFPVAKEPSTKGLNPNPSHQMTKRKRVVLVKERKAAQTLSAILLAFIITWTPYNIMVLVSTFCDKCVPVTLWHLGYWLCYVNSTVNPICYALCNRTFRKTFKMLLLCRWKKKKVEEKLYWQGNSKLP
CHO-K1 Ca PAM = nonselective calcium activators in parental CHO-K1 cells, primary screen, counter-screen for M1 PAM project, cell-based, Fluo-8 calcium fluorescence, full deck, 1536-well; 360,000 tested, 0.02% active; ATP EC20; 0% at ATP EC20, 100% at ATP max; activation, % at 3 µM;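 active = activation above the run cutoff, the mean activation of all test compounds plus 3 SD, cut at about 40% in these data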;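 note: peak over basal fluorescence ratio in a 140 s read after ATP addition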
CHRM5 agonist = human M5 muscarinic receptor agonists, primary screen, CHO-K1 cells, Fluo-8 calcium fluorescence; CHO-K1 hM5 cells; 0% DMSO wells, 100% maximal acetylcholine response; activation, % at 3 µM; 360,000 tested, 0.19% active; AID 624037, 2012;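 active = activation above the run's mean over test compounds plus 3 SD, cut at about 23% in these data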;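 note: signal is peak over basal fluorescence ratio across the kinetic read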
CHRM5 PAM = human M5 muscarinic receptor positive allosteric modulators, primary screen, CHO-K1 cells, Fluo-8 calcium fluorescence; activation, % at 3 µM; CHO-K1 hM5, ACh EC20 PAM; 0% = ACh EC20, 100% = ACh EC100; Muscarinic acetylcholine receptor M5 (Homo sapiens), P08912; 360,000 tested, 0.3% active;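 active = activation above the run cutoff, the mean activation of all test compounds plus 3 SD, cut at about 18% in these data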
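system = human M5 receptor in CHO-K1 cells | compound = one concentration, 3 µM final (nominal) | schedule = Post-acetylcholine fluorescence recording 140 s | signal = Fluo-8 calcium dye fluorescence, kinetic read | benchmarks = low control EC20 acetylcholine (0%), high control EC100 acetylcholine (100%) | repeats = singlicate, one well per test compound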
The depositor's hits bear a star.

SMILES | CHO-K1 Ca antag | M1 ag parental | CHRM5 antagonist | CHO-K1 Ca PAM | CHRM5 agonist | CHRM5 PAM
CCn1c(C)nc2cc(S(=O)(=O)C(F)(F)C(F)C(F)(F)F)ccc21 (stereo unspecified) | 14.8 | 13.4 | 27.0* | -0.5 | 6.7 | -14.2
CCCCNc1ccc2c3c(cccc13)C(=O)N(CCCC)C2=O | 92.6* | 348.0* | 97.0* | -23.2 | 591.4* | -21.4
CCOC(=O)N1CCC(NS(=O)(=O)c2ccc(C)c(Cl)c2)CC1 | -7.1 | 6.4 | -0.5 | 3.3 | 3.7 | -1.6
COc1ccc2c(n1)Sc1nc3ccccc3nc1N2 | 28.1* | 24.6* | 22.6 | 7.8 | 30.9* | -6.4
O=C(Cc1ccccc1[N+](=O)[O-])Nc1ccc2c(c1)OCCO2 | -5.1 | 0.0 | -5.3 | 18.6 | -5.2 | 0.6
Cc1cccc(NC(=O)c2ccc(F)c(S(=O)(=O)NCc3ccco3)c2)c1 | -5.3 | 1.8 | -15.6 | 8.8 | 2.4 | 19.4*
COc1ccccc1NC(=S)NCCc1ccc(S(N)(=O)=O)cc1 | -6.9 | 0.4 | 4.5 | 6.0 | 0.3 | -1.5
CCCCCCCCn1c(=O)c(C(=O)OC)c(N)c2ccccc21 | 13.5 | 10.4 | 5.8 | 6.5 | 10.6 | -18.3
COc1ccc(C(=O)NNC(=S)NC(=O)c2ccc(OC)cc2)cc1 | 6.3 | 34.2* | 12.4 | 1.0 | 19.9 | -12.8
CC(C)C[C@H](NC(=O)C1CC(=O)N(c2ccc3c(c2)OCO3)C1)C(=O)NC1CCCC1 (stereo partly specified) | -8.5 | 0.9 | -2.7 | -7.2 | 1.2 | 3.5
CCOc1cccc(-c2c(C(=O)N/N=C/c3ccc(Br)cc3)nnn2-c2nonc2N)c1 | 1.4 | 1.2 | 0.6 | -5.3 | 18.1 | 18.2*
O=C(Cn1cnc2sc3c(c2c1=O)CCCC3)NCC(=O)Nc1ccccc1F | -16.5 | 0.7 | 5.4 | -0.7 | -4.6 | -0.2
COc1ccc(CCC(C)NC(=O)CCc2ccccc2)c(OC)c1 (stereo unspecified) | -8.4 | -0.3 | -0.3 | 8.5 | -4.1 | 2.3
COc1cccc(C(=O)NNC(=O)c2sccc2-n2cccc2)c1 | 3.8 | 17.7* | 0.7 | 3.5 | -1.0 | 0.5
Cc1cccc(OCC(=O)NC(=S)N2CCCc3ccccc32)c1 | -16.0 | 2.3 | 5.4 | 21.7 | -3.0 | -4.2
CC1(C)CC(=O)C(N=Nc2cc(C(F)(F)F)ccc2Cl)=C(O)C1 | 9.4 | 7.3 | 6.2 | -1.9 | -4.4 | 1.8
CCCCNC(=O)C1(C)CCC(=O)N1CCOc1ccccc1 (stereo unspecified) | 0.6 | 0.5 | -4.2 | 13.7 | -1.5 | 2.5
CCc1ccc(OCC(=O)Nc2ccc(-c3cc4ccccc4oc3=O)c(OC)c2)cc1 | 26.2* | 7.7 | 30.6* | 0.9 | 1.7 | -14.5
COC(=O)Nc1ccc(S(=O)(=O)N2CCCC(C(=O)N3CCOCC3)C2)cc1 (stereo unspecified) | -11.4 | 1.3 | 8.8 | 13.0 | 2.4 | -3.7
Cc1ccccc1CN1C(=O)Nc2ccccc2C(=O)N1C(C)(C)C | 6.3 | 0.2 | -4.0 | -6.0 | -4.4 | 50.5*
O=C(Nc1ccc2c(c1)N(Cc1ccccc1)C(=O)c1ccccc1S2)NC1CC1 | -10.1 | 1.3 | 2.1 | 16.8 | 2.2 | -2.1
Cc1ccc(Nc2ncccc2C(N)=O)cc1 | -7.8 | 0.0 | -2.4 | 18.5 | -3.3 | -4.6
OC(CN1CCOCC1)Cn1c(-c2cccc(Cl)c2)nc2ccccc21 (stereo unspecified) | 27.8* | 0.1 | 0.2 | -9.5 | -0.9 | -2.2
COc1ccc(C(=O)NCCn2ccc3ccccc32)c(OC)c1 | -34.5 | 2.3 | 2.3 | 41.3* | 3.0 | -6.5
COC(=O)c1cc(NC(=S)NCc2ccc(Cl)cc2)cc(C(=O)OC)c1 | 24.4* | 13.3 | 29.0* | -5.3 | 11.9 | -14.3
SMILES | CHO-K1 Ca antag | M1 ag parental | CHRM5 antagonist | CHO-K1 Ca PAM | CHRM5 agonist | CHRM5 PAM
CCCN1C(=O)c2cccc3c(N4CCCCC4)ccc(c23)C1=O | 3.5 | 4.3 | 6.5 | 11.9 | 4.2 | -3.2
O=C(C1CCN(c2nnc(-n3cccc3)s2)CC1)N1CCCCC1 | -14.7 | 0.8 | 9.3 | 13.3 | -4.6 | 5.0
Cc1cc(Nc2ccc(Cl)cc2)nc(NCc2ccccc2)n1 | 12.1 | 8.5 | 7.5 | 16.2 | 8.5 | 0.5
Fc1ccc(C[n+]2csc3ccccc32)cc1 | -7.2 | 0.8 | 43.4* | -3.5 | 45.9* | 3.4
O=C(CCNC(=O)c1ccc(Cl)cc1)Nc1ccc(S(=O)(=O)N2CCOCC2)cc1 | -15.2 | 2.2 | 3.5 | 15.0 | 1.5 | 1.8
CN(C(=O)c1ccc(NC(=O)Cc2ccccc2)cc1)c1ccccc1 | 3.5 | 2.7 | -4.3 | -11.6 | 0.8 | -4.4
Cc1ccc(C(C)C)c(OCCN)c1 | -9.2 | 0.9 | 3.1 | 1.6 | -5.3 | -1.8
CCN1C(=O)c2cccc3c(N)ccc(c23)C1=O | 18.6 | 72.3* | 27.0* | -14.6 | 104.0* | -19.1
OCCNC(=S)NCCc1ccccc1 | 10.4 | 1.0 | -8.5 | -5.4 | -2.5 | 6.7
COC(=O)CNC(=O)c1ccccc1C | 26.1* | -0.2 | 4.2 | -7.4 | -4.6 | 4.5
COCOc1ccc(/C=C/C(=O)c2c(OCOC)cc(OCOC)c(CC=C(C)C)c2O)cc1OCOC | 29.1* | -0.9 | 8.8 | -9.5 | 2.7 | -0.2
O=c1c2ccccc2nc2sc(Nc3cccc(Cl)c3)nn12 | -4.4 | 0.2 | -15.1 | 5.6 | 5.7 | 19.7*
CNS(=O)(=O)c1cc(NC(=O)CCNC(=O)c2ccco2)ccc1C | -4.2 | 0.2 | 27.5* | -0.2 | -2.5 | 0.9
CC1=C(C)/C(=N\OS(=O)(=O)c2ccc(C)cc2)C=CC1=O | 34.3* | 7.3 | 23.9 | -10.5 | 12.6 | 3.5
O=C(NC[C@H]1CCCO1)c1cccc2c1C(=O)c1ccc(-c3ccc(F)cc3OCc3ccccc3)cc1S2(=O)=O | 3.5 | 1.7 | 8.4 | 4.8 | 4.8 | -19.8
CCOC(=O)c1c(C)[n+](-c2ccc(C)cc2)c(CC)c2cc(OC)c(OC)cc12 | -6.4 | 0.9 | -4.5 | 14.2 | -6.4 | 4.6
Cc1nnc(SCC2=C(C(=O)O)N3C(=O)C(NC(=O)Cn4nc(C(F)F)c(Cl)c4C)C3SC2)s1 (stereo unspecified) | -21.4 | -0.1 | 3.8 | 16.8 | -1.9 | 5.5

Screening results (PubChem BioAssay)
